Experimental data taken from ChEMBL document CHEMBL2203101, “Molecular hybridization of bioactives: synthesis and antitubercular evaluation of novel dibenzofuran embodied homoisoflavonoids via Baylis-Hillman reaction” (Bioorg Med Chem Lett, 2012).
In brackets after ≈: the same amount, converted by molar mass.

Experiments:
[1] = Lipophilicity, log P of the compound; type: physicochemical; settings: octanol/water
[2] = test system: Mycobacterium tuberculosis; experiment: Antimycobacterial activity against Mycobacterium tuberculosis H37Rv ATCC 27294 after 28 days by agar dilution method; type: functional; settings: H37Rv ATCC 27294, 672 h
Outline: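 Compounds and reference drugs were tenfold serially diluted into Middlebrook 7H11 agar with OADC supplement. The inoculum came from fresh 7H11/OADC slants, was adjusted to 1 mg/mL (wet weight) in 0.05% Tween 80 saline, and was diluted 10^-2 to give 10^7 cfu/mL. Bacterial suspension was spotted onto the drug-containing agar tubes, incubated at 37 C, and final readings were taken after 28 days.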

Row | Compound | logP [1] | MIC [2]
1 | COc1ccc2c(c1)C(=O)/C(=C/c1ccc3oc4ccccc4c3c1)CO2 | 3.56 | 25 µg/mL (≈ 70.2 µM)
2 | NC(=O)c1cnccn1 [PYRAZINAMIDE] | – | 50 µg/mL (≈ 406 µM)
3 | O=C1/C(=C/c2ccc3oc4ccccc4c3c2)COc2ccccc21 | 3.69 | 25 µg/mL (≈ 76.6 µM)
4 | O=C1/C(=C/c2ccc3oc4ccccc4c3c2)COc2ccc(F)cc21 | 3.84 | 12.5 µg/mL (≈ 36.3 µM)
5 | CC[C@@H](CO)NCCN[C@@H](CC)CO [ETHAMBUTOL] | – | 3.13 µg/mL (≈ 15.3 µM)
6 | O=C1/C(=C/c2ccc3oc4ccccc4c3c2)COc2c1ccc1ccccc21 | 4.68 | 25 µg/mL (≈ 66.4 µM)
7 | COc1cccc2c1OC/C(=C\c1ccc3oc4ccccc4c3c1)C2=O | 3.56 | 25 µg/mL (≈ 70.2 µM)
8 | O=C1/C(=C/c2ccc3oc4ccccc4c3c2)COc2ccc3[nH]c4ccccc4c3c21 | 4.38 | 25 µg/mL (≈ 60.2 µM)
9 | NNC(=O)c1ccncc1 [ISONIAZID] | – | 0.1 µg/mL (≈ 0.729 µM)
10 | O=C1/C(=C/c2ccc3oc4ccccc4c3c2)COc2ccc3oc4ccccc4c3c21 | 4.35 | 25 µg/mL (≈ 60 µM)
11 | Cc1ccc2c(c1)C(=O)/C(=C/c1ccc3oc4ccccc4c3c1)CO2 | 4.17 | 25 µg/mL (≈ 73.4 µM)
12 | O=C1/C(=C/c2ccc3oc4ccccc4c3c2)COc2ccc3ccccc3c21 | 4.68 | 25 µg/mL (≈ 66.4 µM)
13 | CC(C)(C)c1ccc2c(c1)C(=O)/C(=C/c1ccc3oc4ccccc4c3c1)CO2 | 5.39 | 25 µg/mL (≈ 65.4 µM)
14 | O=C1/C(=C/c2ccc3oc4ccccc4c3c2)COc2ccc(Br)cc21 | 4.51 | 12.5 µg/mL (≈ 30.8 µM)
